According to ChEMBL document CHEMBL4024790 (J Med Chem, 2018):
Active and inactive are the calls of the source. The calls are words filed in the database; no cut-off is given here.

Tests used:
Liver [1] = assay: Drug metabolism in human liver microsomes assessed as 3-(7-methyl-5-(1-methyl-5-(5-(trifluoromethyl)pyridin-2-yl)-1H-pyrazol-4-yl)imidazo[1,5-f][1,2,4]triazin-4-ylamino)propanoic acid formation at 1 to 50 uM after 1 hr by LC-MS/MS analysis; type: ADME, microsome
Procedure, shortened: (§1)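 Rat, dog or human liver microsomes or hepatocytes (P450 0.35–0.5 µM final) incubated with compound at 1, 10 or 50 µM in 100 mM phosphate buffer with 1 mM NADP regenerating system, 37°C for 1 h; quenched with 4 volumes acetonitrile, centrifuged, supernatant evaporated, reconstituted in 5% aqueous acetonitrile and analysed by reversed-phase LC.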

Cytochrome P450 1A2 = target: T1, Cytochrome P450 1A2 (Homo sapiens, UniProt P05177); assay: Inhibition of recombinant human CYP1A2; type: ADME; settings: recombinant enzyme
T1 sequence (P05177 whole entry): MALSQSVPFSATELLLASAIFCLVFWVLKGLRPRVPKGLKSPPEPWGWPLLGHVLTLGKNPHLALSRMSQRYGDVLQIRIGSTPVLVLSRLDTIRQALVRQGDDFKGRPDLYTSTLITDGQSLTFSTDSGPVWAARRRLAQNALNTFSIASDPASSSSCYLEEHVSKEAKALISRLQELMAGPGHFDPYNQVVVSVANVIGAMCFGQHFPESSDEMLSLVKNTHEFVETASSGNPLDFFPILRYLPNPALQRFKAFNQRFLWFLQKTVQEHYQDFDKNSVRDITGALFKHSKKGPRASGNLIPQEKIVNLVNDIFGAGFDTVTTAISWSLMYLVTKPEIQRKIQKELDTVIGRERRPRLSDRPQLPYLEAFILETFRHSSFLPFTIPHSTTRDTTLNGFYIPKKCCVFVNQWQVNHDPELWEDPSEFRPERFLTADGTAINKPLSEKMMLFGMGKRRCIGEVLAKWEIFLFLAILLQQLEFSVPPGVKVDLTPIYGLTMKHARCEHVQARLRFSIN

Mus musculus [2] = organism: Mus musculus; assay: Increase in cGMP level in CD-1 mouse brain striatum assessed as unbound brain concentration required to show the effect by immunoassay; type: functional
Procedure, shortened: (§2)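 CD-1 mice given compound; brains fixed by focused microwave irradiation, and cortex, striatum and hippocampus dissected and homogenized in 0.5 N HCl, then centrifuged. cGMP in the supernatant measured by enzyme immunoassay. Unbound brain concentration taken from satellite animals. Dose-response and time-course data combined, and a linear Cbu–cGMP model fitted. The Cbu E50 is the projected Cbu giving a 50% rise in cGMP. Statistics by one-way ANOVA with Fisher's PLSD, p<0.05.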

Rattus norvegicus [3] = assay: Reversal of ketamine-induced working memory deficit in Long Evans rat at 0.032 to 0.32 mg/kg, sc by radial arm maze assay
[4] = Cmax in beagle dog at 0.3 mg/kg, iv by LC-MS/MS analysis; type: ADME, organism-based, Canis lupus familiaris; set-up: dose 0.3 mg/kg, route intravenous; settings: in vivo
Procedure, shortened: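 Male Wistar-Han rats given single 1 mg/kg IV; beagle dogs 0.3 mg/kg IV; solution in 20% (w/v) sulfobutyl ether β-cyclodextrin with hydrochloric acid, 1 mL/kg (rat) or 0.4 mL/kg (dog). Blood via carotid artery cannula between 2 min and 24 h into EDTA tubes; plasma analysed by LC-MS/MS with positive electrospray.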

Rattus norvegicus [5] = assay: Reversal of ketamine-induced working memory deficit in Long Evans rat assessed as unbound brain concentration required to show effect at 0.1 mg/kg, sc by radial arm maze assay; type: functional, organism-based
Procedure, shortened: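 Rats trained in a radial arm maze working-memory task, with deficit induced by ketamine. Compound dosed sc; errors compared with vehicle + ketamine. N = 20–23 per group, Hochberg test. Cbu at the tested doses estimated from satellite pharmacokinetic animals.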

[6] = Terminal half life in beagle dog at 5 mg/kg, po administered via gavage by LC-MS/MS analysis; type: ADME, organism-based, Canis lupus familiaris; settings: in vivo, read-out: beta t1/2 (converted)
Mus musculus [7] = organism: Mus musculus; assay: Increase in cGMP level in CD-1 mouse brain hippocampus assessed per nM of unbound brain concentration by immunoassay; type: functional; procedure, shortened: as §2
Mus musculus [8] = organism: Mus musculus; assay: Increase in cGMP level in CD-1 mouse brain cortex by immunoassay; type: functional
Procedure, shortened: (§3)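 CD-1 mice dosed SC (solution in 20% SBE-β-CD with 2 molar equivalents 1N HCl, 1 mL/kg); euthanized by focused microwave irradiation of brain; cortex, striatum, hippocampus homogenized in 0.5 N HCl, centrifuged; cyclic nucleotides in supernatant by enzyme immunoassay. Unbound brain exposure from satellite animals; dose-response and time-course data combined with linear model; one-way ANOVA with Fisher's PLSD.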

Rattus norvegicus [9] = assay: Toxicity in rat assessed as effect on vasculature at 5 to 250 mg/kg/day, po up to 15 days by microscopic method; type: organism-based; settings: in vivo, 360 h
[10] = Drug metabolism in dog hepatocytes assessed as 3-(7-methyl-5-(1-methyl-5-(5-(trifluoromethyl)pyridin-2-yl)-1H-pyrazol-4-yl)imidazo[1,5-f][1,2,4]triazin-4-ylamino)propanoic acid formation at 1 to 50 uM after 1 hr by LC-MS/MS analysis; type: ADME, cell-based, Canis lupus familiaris, Hepatocyte; procedure, shortened: as §1
[11] = Drug metabolism in human hepatocytes assessed as 3-(7-methyl-5-(1-methyl-5-(5-(trifluoromethyl)pyridin-2-yl)-1H-pyrazol-4-yl)imidazo[1,5-f][1,2,4]triazin-4-ylamino)propanoic acid formation at 1 to 50 uM after 1 hr by LC-MS/MS analysis; type: ADME, cell-based, Hepatocyte; procedure, shortened: as §1
[12] = Volume of distribution at steady state in beagle dog at 0.3 mg/kg, iv by LC-MS/MS analysis; type: ADME, organism-based, Canis lupus familiaris; settings: in vivo, read-out: Vdss
Procedure, shortened: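 Beagle dogs got a single IV dose as a solution in 20% (w/v) sulfobutyl ether β-cyclodextrin with hydrochloric acid, at 0.4 mL/kg. Blood was drawn into K3EDTA via carotid artery cannula at set times from 2 min to 24 h. Plasma was acetonitrile-precipitated with internal standard and measured by LC-MS/MS with positive electrospray, standard curve 0.61 to 1250 ng/mL.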

Liver [13] = assay: Drug metabolism in dog liver microsomes assessed as 1-(7-methyl-5-(1-methyl-5-(5-(trifluoromethyl)pyridin-2-yl)-1H-pyrazol-4-yl)imidazo[1,5-f][1,2,4]triazin-4-yl)azetidin-3-ol formation at 1 to 50 uM after 1 hr by LC-MS/MS analysis; type: ADME, Canis lupus familiaris, microsome; procedure, shortened: as §1
[14] = Tmax in beagle dog at 5 mg/kg, po administered via gavage by LC-MS/MS analysis; type: ADME, organism-based, Canis lupus familiaris; settings: in vivo
Mus musculus [15] = organism: Mus musculus; assay: Increase in cGMP level in CD-1 mouse brain hippocampus assessed as unbound brain concentration required to show the effect by immunoassay; type: functional; procedure, shortened: as §3
Plasma = assay: Drug uptake in rat plasma at 5 to 250 mg/kg/day, po up to 15 days by microscopic method; type: ADME, organism-based; settings: in vivo, 360 h
Procedure, shortened: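 Exploratory rat toxicity study, oral dosing at 5, 50 and 250 mg/kg/day for up to 15 days, with microscopic examination of heart and vasculature and measurement of plasma and brain exposure.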

Rattus norvegicus [16] = assay: Reversal of MK-801-induced disruption of low frequency cortical delta oscillation in Sprague-Dawley rat brain at 0.03 mg/kg, iv measured up to 55 mins by electrophysiology method; type: functional, organism-based
[17] = Drug metabolism in rat hepatocytes assessed as 1-(7-methyl-5-(1-methyl-5-(5-(trifluoromethyl)pyridin-2-yl)-1H-pyrazol-4-yl)imidazo[1,5-f][1,2,4]triazin-4-yl)azetidin-3-ol formation at 1 to 50 uM after 1 hr by LC-MS/MS analysis; type: ADME, cell-based, Hepatocyte; procedure, shortened: as §1

Cc1nc(-c2cnn(C)c2-c2ccc(C(F)(F)F)cn2)c2c(N3CCC3)ncnn12 [PF-05180999]
Drug metabolism (Liver [1]): Metabolite_Detected | inhibition (INH) (Cytochrome P450 1A2): Not Active | fEC50 (Mus musculus [2]): 98 nM | Activity (Rattus norvegicus [3]): Active | Cmax [4]: 293 ng/mL | Drug uptake(free) (Rattus norvegicus [5]): 3.1 nM | half-life [6]: 4.1 h | Activity (Mus musculus [7]): 0.43% | Activity (Mus musculus [8]): Dose-dependent effect | Activity (Rattus norvegicus [9]): Non-Toxic | Drug metabolism [10]: Metabolite_Detected | Drug metabolism [11]: Metabolite_Detected | Vd [12]: 2.89 L/kg | Drug metabolism (Liver [13]): Metabolite_Detected | Tmax [14]: 0.25 h | fEC50 (Mus musculus [15]): 116.3 nM | Drug uptake (Plasma): Active | Activity (Rattus norvegicus [16]): inactive | Drug metabolism [17]: Metabolite_Detected
